# Reference: ChEMBL document CHEMBL5712896, “Targeting EHMT2 reverses EGFR-TKI resistance in NSCLC by epigenetically regulating the PTEN/AKT signaling pathway” (2018)
# Calls of active or inactive are those of the source. No cut-off for these calls is given here.
# What was measured:
# [1] = system: PC-9/ER; test: Induction of apoptosis in human PC-9/ER cells assessed as late apoptotic cells at 1 uM for 48 hrs by annexin V/PI staining based flow cytometric analysis relative to control; format: functional
# In short: (§1)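 PC9/ER cells given a PTEN expression vector or mock vector, then Erlotinib 1 μM for 48 h. Cells stained with Annexin V–FITC/PI (5 min, room temperature, dark) and analyzed by flow cytometry.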
# [2] = system: PC-9; test: Induction of apoptosis in human PC-9 cells assessed as necrotic cells at 0.1 uM for 48 hrs by annexin V/PI staining based flow cytometric analysis in presence of PTEN-siRNA relative to control; format: functional
# In short: (§2)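 PC9 cells given PTEN siRNA or scramble siRNA, then Erlotinib 0.1 μM for 48 h. Apoptosis by Annexin V–FITC/PI staining for 5 min at room temperature in the dark, read by flow cytometry.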
# [3] = system: PC-9/ER; test: Induction of apoptosis in human PC-9/ER cells assessed as early apoptotic cells at 1 uM for 48 hrs by annexin V/PI staining based flow cytometric analysis relative to control; format: functional; in short: as §1
# [4] = system: PC-9/ER; test: Induction of apoptosis in human PC-9/ER cells assessed as late apoptotic cells at 1 uM for 48 hrs by annexin V/PI staining based flow cytometric analysis (reference value: 5.7%); format: functional
# [5] = system: PC-9/ER; test: Antitumor activity against human PC-9/ER cells xenografted in SCID mouse assessed as inhibition of tumor growth at 12.5 mg/kg, ip daily for 3 weeks; format: functional, organism-based
# In short: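 Male SCID mice, 7–8 weeks old, injected s.c. in the right flank with 5 × 10^6 PC9/ER cells in PBS. At an average tumor volume of 50 mm3, randomized into groups of n = 6: saline, UNC0642 2.5 mg/kg bid i.p., Erlotinib 12.5 mg/kg/day i.p., or both. Tumor volume tracked and body weight recorded; tumors weighed after sacrifice at 3 weeks.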
# [6] = system: PC-9/ER; test: Induction of apoptosis in human PC-9/ER cells assessed as early apoptotic cells at 1 uM for 48 hrs by annexin V/PI staining based flow cytometric analysis in presence of scramble non-target siRNA (reference value: 1.3%); format: functional
# [7] = system: PC-9; test: Induction of apoptosis in human PC-9 cells assessed as late apoptotic cells at 0.1 uM for 48 hrs by annexin V/PI staining based flow cytometric analysis relative to control; format: functional; in short: as §2
# [8] = system: PC-9/ER; test: Induction of apoptosis in human PC-9/ER cells assessed as late apoptotic cells at 1 uM for 48 hrs by annexin V/PI staining based flow cytometric analysis in presence of […] siRNA (reference value: 4.2%); format: functional
# [9] = system: PC-9; test: Induction of apoptosis in human PC-9 cells assessed as late apoptotic cells at 0.1 uM for 48 hrs by annexin V/PI staining based flow cytometric analysis in presence of PTEN-siRNA relative to control; format: functional; in short: as §2
# [10] = system: PC-9/ER; test: Induction of apoptosis in human PC-9/ER cells assessed as viable cells at 1 uM for 48 hrs by annexin V/PI staining based flow cytometric analysis relative to control; format: functional; details: read-out: Activity; in short: as §1
# [11] = system: PC-9/ER; test: Induction of apoptosis in human PC-9/ER cells assessed as necrotic cells at 1 uM for 48 hrs by annexin V/PI staining based flow cytometric analysis in presence of scramble non-target siRNA (reference value: 2.3%); format: functional
# [12] = system: PC-9/ER; test: Induction of apoptosis in human PC-9/ER cells assessed as late apoptotic cells at 1 uM for 48 hrs by annexin V/PI staining based flow cytometric analysis in presence of PTEN vector relative to control; format: functional; in short: as §1
# [13] = system: PC-9/ER; test: Induction of apoptosis in human PC-9/ER cells assessed as necrotic cells at 1 uM for 48 hrs by annexin V/PI staining based flow cytometric analysis in presence of PTEN vector relative to control; format: functional; in short: as §1
# [14] = system: PC-9/ER; test: Induction of apoptosis in human PC-9/ER cells assessed as early apoptotic cells at 1 uM for 48 hrs by annexin V/PI staining based flow cytometric analysis (reference value: 0.9%); format: functional
# [15] = system: PC-9/ER; test: Induction of apoptosis in human PC-9/ER cells assessed as viable cells at 1 uM for 48 hrs by annexin V/PI staining based flow cytometric analysis (reference value: 91.4%); format: functional; details: read-out: Activity
# [16] = system: PC-9/ER; test: Induction of apoptosis in human PC-9/ER cells assessed as necrotic cells at 1 uM for 48 hrs by annexin V/PI staining based flow cytometric analysis (reference value: 2.1%); format: functional
# [17] = system: PC-9/ER; test: Induction of apoptosis in human PC-9/ER cells assessed as viable cells at 1 uM for 48 hrs by annexin V/PI staining based flow cytometric analysis in presence of scramble non-target siRNA (reference value: 92.2%); format: functional; details: read-out: Activity
# [18] = system: PC-9/ER; test: Induction of apoptosis in human PC-9/ER cells assessed as viable cells at 1 uM for 48 hrs by annexin V/PI staining based flow cytometric analysis in presence of […] siRNA (reference value: 92.2%); format: functional; details: read-out: Activity
# [19] = system: PC-9; test: Induction of apoptosis in human PC-9 cells assessed as viable cells at 0.1 uM for 48 hrs by annexin V/PI staining based flow cytometric analysis in presence of PTEN-siRNA relative to control; format: functional; details: read-out: Activity; in short: as §2
# [20] = system: PC-9/ER; test: Induction of apoptosis in human PC-9/ER cells assessed as necrotic cells at 1 uM for 48 hrs by annexin V/PI staining based flow cytometric analysis in presence of […] siRNA (reference value: 2.3%); format: functional
# [21] = system: PC-9/ER; test: Induction of apoptosis in human PC-9/ER cells assessed as late apoptotic cells at 1 uM for 48 hrs by annexin V/PI staining based flow cytometric analysis in presence of scramble non-target siRNA (reference value: 4.2%); format: functional
# [22] = system: PC-9/ER; test: Induction of apoptosis in human PC-9/ER cells assessed as necrotic cells at 1 uM for 48 hrs by annexin V/PI staining based flow cytometric analysis relative to control; format: functional; in short: as §1
# [23] = system: PC-9/ER; test: Antiproliferative activity against human PC-9/ER cells assessed as reduction in cell survival rate pretreated with UNC0638 followed by compound addition upto 1 uM incubated for 48 hrs by MTT assay; format: functional, cell-based
# In short: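 PC9/ER cells pretreated with UNC0638 (100 nM), DMSO as control, then given Erlotinib at a range of concentrations for 48 h. Viability by MTT: 4 h at 37 °C, formazan dissolved in DMSO, absorbance at 570 nm.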
# [24] = system: PC-9; test: Induction of apoptosis in human PC-9 cells assessed as viable cells at 0.1 uM for 48 hrs by annexin V/PI staining based flow cytometric analysis relative to control; format: functional; details: read-out: Activity; in short: as §2
# [25] = system: PC-9/ER; test: Induction of apoptosis in human PC-9/ER cells assessed as early apoptotic cells at 1 uM for 48 hrs by annexin V/PI staining based flow cytometric analysis in presence of PTEN vector relative to control; format: functional; in short: as §1
# [26] = system: PC-9/ER; test: Induction of apoptosis in human PC-9/ER cells assessed as early apoptotic cells at 1 uM for 48 hrs by annexin V/PI staining based flow cytometric analysis in presence of […] siRNA (reference value: 1.3%); format: functional
# [27] = system: PC-9; test: Induction of apoptosis in human PC-9 cells assessed as necrotic cells at 0.1 uM for 48 hrs by annexin V/PI staining based flow cytometric analysis relative to control; format: functional; in short: as §2
# [28] = system: PC-9; test: Induction of apoptosis in human PC-9 cells assessed as early apoptotic cells at 0.1 uM for 48 hrs by annexin V/PI staining based flow cytometric analysis relative to control; format: functional; in short: as §2
# [29] = system: PC-9; test: Induction of apoptosis in human PC-9 cells assessed as early apoptotic cells at 0.1 uM for 48 hrs by annexin V/PI staining based flow cytometric analysis in presence of PTEN-siRNA relative to control; format: functional; in short: as §2
# [30] = system: PC-9/ER; test: Induction of apoptosis in human PC-9/ER cells assessed as viable cells at 1 uM for 48 hrs by annexin V/PI staining based flow cytometric analysis in presence of PTEN vector relative to control; format: functional; details: read-out: Activity; in short: as §1
smiles,measurement,setting,value
C#Cc1cccc(Nc2ncnc3cc(OCCOC)c(OCCOC)cc23)c1 [ERLOTINIB],Activity,[1],6.4%
same,Activity,[2],1.6%
same,Activity,[3],4.9%
same,Activity,[4],14.5%
same,Activity,[5],inactive
same,Activity,[6],1.3%
same,Activity,[7],18.8%
same,Activity,[8],17.5%
same,Activity,[9],6.6%
same,viability at 1 µM,[10],87.1%
same,Activity,[11],6.2%
same,Activity,[12],5.7%
same,Activity,[13],1.5%
same,Activity,[14],2.8%
same,viability at 1 µM,[15],77.8%
same,Activity,[16],4.9%
same,viability at 1 µM,[17],82.7%
same,viability at 1 µM,[18],77.4%
same,viability at 0.1 µM,[19],76.5%
same,Activity,[20],4.5%
same,Activity,[21],9.8%
same,Activity,[22],1.6%
same,Activity,[23],Active
same,viability at 0.1 µM,[24],58.2%
same,Activity,[25],22.7%
same,Activity,[26],0.6%
same,Activity,[27],5.1%
same,Activity,[28],17.9%
same,Activity,[29],15.3%
same,viability at 1 µM,[30],70.1%
